The source of these data is article PMC8136437 (ACS chemical biology, 2020).

Experiment [1] concerns the target T1, HCK-T338H (Homo sapiens, UniProt P08631, T333H). Nature of the experiment: HCK activation loop autophosphorylation. In kind it is cell-based. The method, boiled down:
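GM-CSF-dependent TF-1 cells were made cytokine-independent by retroviral FLT3-ITD, then retrovirally transduced with mutant HCK. For kinase activity, cells were exposed to 0, 30, 100 or 300 nM test compound; HCK was immunoprecipitated and blotted for pY416 and total HCK (3 independent experiments, normalized to DMSO). IC50: Cell Titer-Blue viability across a concentration range, triplicate, DMSO-normalized, nonlinear regression.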

Experiment [2] has as its system AML patient-derived xenografts. The conditions noted are these: oral administration; cited from earlier work.
The target in experiment [3] is kinome panel (HCK, other SRC-family members, FLT3 and other Class III receptor tyrosine kinases). The conditions noted are these: KINOMEscan; cited from earlier work.
A further experiment addresses HCK-T338M (Homo sapiens, UniProt P08631, T333M). Nature of the experiment: HCK activation loop autophosphorylation. It counts as cell-based. Put shortly:
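Transfected human 293T cells expressing the mutant kinase were treated with the test compound at 0, 100 or 1000 nM, with DMSO as the no-inhibitor control. HCK was immunoprecipitated and immunoblotted for pY416 and total HCK, then detected with infrared-dye secondary antibodies. The pY416/HCK signal ratio was normalized to DMSO; mean ± SE of two independent experiments.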

Experiment [4] has as its target T1, HCK-T338H. Nature of the experiment: HCK activation loop autophosphorylation. It counts as cell-based. The conditions noted are these: 293T cells, 100 and 1,000 nM A-419259.
Experiment [5] concerns Philadelphia chromosome-positive CML cells. The conditions noted are these: at concentrations that did not directly inhibit BCR-ABL; cited from earlier work.
Experiment [6] relates to Rat-2 resistant clone 5-1 (HCK-YF mutant library). It counts as cell-based. The conditions noted are these: resistant clone 5-1, 1 μM A-419259 vs DMSO.
The test system of experiment [7] is Rat-2 cells expressing HCK-YF. Nature of the experiment: Soft-agar colony-forming assay, Rat-2 fibroblasts transformed with HCK-YF. Particulars: 1 μM A-419259, soft agar, two weeks. It counts as cell-based. The method, boiled down: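 Rat-2 fibroblasts infected with 293T-produced retroviruses carrying the HCK-YF codon mutagenesis library, then G-418 selected. Cells plated in soft agar (semi-solid medium) with test compound at 1.0 μM, 5,000 cells per plate, selected two weeks. Picked colonies expanded in 2D without inhibitor, then re-assayed with test compound or DMSO carrier in triplicate. Colonies Wright-Giemsa stained and counted; mean ± SE.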

In experiment [8] the test system is TF-1/FLT3-ITD cells expressing HCK-T338H. The experiment in a line: Growth inhibition. It counts as cell-based, human. Put shortly: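 TF-1 cells made cytokine-independent by retroviral FLT3-ITD transduction, then retrovirally transduced with wild-type or mutant HCK. Each population exposed to a wide range of test compound concentrations; viability read by Cell Titer-Blue. Each point in triplicate, normalized to DMSO (no inhibitor) control, plotted as mean ± SE. IC50 estimated by nonlinear regression fit of concentration-response curves.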

T1 sequence (P08631 22-526 T333H): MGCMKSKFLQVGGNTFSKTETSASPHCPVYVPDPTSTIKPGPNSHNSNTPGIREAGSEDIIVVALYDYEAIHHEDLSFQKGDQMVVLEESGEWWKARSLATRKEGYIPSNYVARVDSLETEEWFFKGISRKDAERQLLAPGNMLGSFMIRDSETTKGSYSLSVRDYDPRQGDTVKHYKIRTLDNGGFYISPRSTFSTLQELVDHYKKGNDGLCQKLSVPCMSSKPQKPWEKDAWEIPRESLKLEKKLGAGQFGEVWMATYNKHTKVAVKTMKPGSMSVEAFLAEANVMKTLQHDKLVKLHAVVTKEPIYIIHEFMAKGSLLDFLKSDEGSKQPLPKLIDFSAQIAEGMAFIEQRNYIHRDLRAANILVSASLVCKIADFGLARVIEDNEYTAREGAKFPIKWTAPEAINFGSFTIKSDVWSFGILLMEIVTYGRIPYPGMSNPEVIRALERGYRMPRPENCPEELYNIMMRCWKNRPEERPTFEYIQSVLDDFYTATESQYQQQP
Sequence of HCK-T338M (P08631 22-526 T333M): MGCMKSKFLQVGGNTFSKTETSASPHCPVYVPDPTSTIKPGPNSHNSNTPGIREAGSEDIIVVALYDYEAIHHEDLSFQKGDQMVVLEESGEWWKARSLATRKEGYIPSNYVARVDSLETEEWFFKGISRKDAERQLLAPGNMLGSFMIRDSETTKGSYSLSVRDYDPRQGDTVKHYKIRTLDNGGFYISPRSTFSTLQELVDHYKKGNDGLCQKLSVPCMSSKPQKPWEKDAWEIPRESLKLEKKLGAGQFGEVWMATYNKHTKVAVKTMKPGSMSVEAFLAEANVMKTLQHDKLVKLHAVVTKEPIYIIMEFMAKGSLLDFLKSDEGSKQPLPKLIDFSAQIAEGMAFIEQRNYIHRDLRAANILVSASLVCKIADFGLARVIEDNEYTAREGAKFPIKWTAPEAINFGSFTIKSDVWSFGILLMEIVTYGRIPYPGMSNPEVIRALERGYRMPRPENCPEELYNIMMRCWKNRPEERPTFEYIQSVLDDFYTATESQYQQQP

As to `CN1CCN(C2CCC(n3cc(-c4ccc(Oc5ccccc5)cc4)c4c(N)ncnc43)CC2)CC1` (stereo not shown) [A-419259], the “Tyr416 phosphorylation of HCK-T338H in the presence of A-419259” value at HCK-T338H [1] (TF-1/FLT3-ITD cells, concentrations up to 100 nM) is recorded as “remained phosphorylated on Tyr416”. Besides, the IC50 at HCK-T338H [1] (read-out: IC50, kinase inhibition, TF-1/FLT3-ITD cells expressing HCK-T338H) is about 100 nM; in experiment [8] (read-out: IC50, growth suppression, TF-1/FLT3-ITD cells expressing HCK-T338H), about 100 nM. In addition, in experiment [2], the “activity in mice bearing AML patient-derived xenografts” value was “potent activity”. For the same compound, the kinase specificity profile entry in experiment [3] was “remarkably narrow specificity profile”. Moreover, the “resistance of HCK-T338M autophosphorylation to A-419259” value on HCK-T338M (293T cells, 100 nM A-419259) is reported as “complete resistance”; at HCK-T338M (293T cells, 1,000 nM A-419259) it was “partial resistance”. On HCK-T338H [4], the “activation loop phosphorylation (pY416) of HCK-T338H” value is listed as “no change in activation loop phosphorylation”. In addition, the “growth arrest and apoptosis of CML cells” value in experiment [5] is “induced growth arrest and apoptosis”. Moreover, in experiment [6], the “colony formation in the presence vs absence of A-419259” value is listed as “equal numbers of colonies in the presence or absence of A-419259”. In addition, the “colony formation by control cells expressing HCK-YF” value in [7] is “completely blocked colony formation”. Moreover, in experiment [8] (HCK-T338H expression vs wild-type HCK), the “sensitivity of TF-1/FLT3-ITD cells to growth inhibition” value is given as “reduced sensitivity”. Besides, the “shift in the IC50 for growth suppression” value in [8] (HCK-T338H vs wild-type HCK in TF-1/FLT3-ITD cells) amounted to 2 fold.
